Source: ChEMBL document CHEMBL4130532, “Camellianols A-G, Barrigenol-like Triterpenoids with PTP1B Inhibitory Effects from the Endangered Ornamental Plant Camellia crapnelliana” (J Nat Prod, 2017)

What was measured:
[1] = Cytotoxicity against human L02 cells assessed as cell viability at 10 uM after 24 hrs by MTS assay relative to control; type: cell-based; details: read-out: Activity
Outline: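 Human […] L02 cells were seeded and cultured overnight, then exposed to the compound at varying concentrations for 24 h. Medium containing the water-soluble tetrazolium MTS reagent was added, and the cells were incubated at 37 °C for 2 h to read out viability.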

[2] = biological target: T1, Tyrosine-protein phosphatase non-receptor type 1 (Homo sapiens, UniProt P18031); assay: Inhibition of recombinant human GST-tagged PTP1B catalytic domain expressed in Escherichia coli BL21 using para-nitrophenyl phosphate as substrate
T1 sequence (P18031 whole entry): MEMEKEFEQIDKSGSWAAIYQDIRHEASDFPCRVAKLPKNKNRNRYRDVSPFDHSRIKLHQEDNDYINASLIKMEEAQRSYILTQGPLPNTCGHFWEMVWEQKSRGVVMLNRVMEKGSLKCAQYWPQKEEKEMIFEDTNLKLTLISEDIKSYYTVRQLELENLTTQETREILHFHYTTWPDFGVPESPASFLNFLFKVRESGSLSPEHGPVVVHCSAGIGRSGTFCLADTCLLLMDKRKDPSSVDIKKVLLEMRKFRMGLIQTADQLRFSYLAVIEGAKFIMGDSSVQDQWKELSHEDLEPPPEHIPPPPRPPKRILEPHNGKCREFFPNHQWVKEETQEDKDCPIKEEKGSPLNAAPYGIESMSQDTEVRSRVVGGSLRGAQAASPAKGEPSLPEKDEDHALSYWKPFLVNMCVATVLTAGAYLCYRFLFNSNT

SMILES: C/C=C(/C)C(=O)OC[C@@]12[C@H](O)[C@H](O)[C@]3(C)C(=CC[C@@H]4[C@@]5(C)CC[C@H](O)C(C)(C)[C@@H]5CC[C@]43C)[C@@H]1CC(C)(C)C[C@@H]2O
- viability at 24 h, 10 µM [1]: > 90%
- IC50 [2]: 11.1 µM

SMILES: C=C(C)[C@@H]1CC[C@]2(C)CC[C@]3(C)[C@H](CC[C@@H]4[C@@]5(C)CC[C@H](O)C(C)(C)[C@@H]5CC[C@]43C)[C@@H]12 [LUPEOL]
- viability at 24 h, 10 µM [1]: > 90%
- IC50 [2]: 3.68 µM

SMILES: CC1(C)CC[C@]2(C)CC[C@]3(C)C(=CC[C@@H]4[C@@]5(C)CC[C@H](O)C(C)(C)[C@@H]5CC[C@]43C)[C@@H]2C1 [beta-AMYRIN]
- viability at 24 h, 10 µM [1]: > 90%
- IC50 [2]: > 100 µM

SMILES: CC1(C)CC[C@]2(CO)[C@H](O)[C@H](O)[C@]3(C)C(=CC[C@@H]4[C@@]5(C)CC[C@H](O)C(C)(C)[C@@H]5CC[C@]43C)[C@@H]2C1
- viability at 24 h, 10 µM [1]: > 90%
- IC50 [2]: 14.4 µM

SMILES: CC(=O)O[C@@H]1[C@H](O)[C@]2(C)C(=CC[C@@H]3[C@@]4(C)CCC(=O)C(C)(C)[C@@H]4CC[C@]32C)[C@@H]2CC(C)(C)C[C@H](O)[C@]12CO
- viability at 24 h, 10 µM [1]: > 90%
- IC50 [2]: 20 µM

SMILES: C[C@H]1[C@H](C)CC[C@]2(C)CC[C@]3(C)C(=CC[C@@H]4[C@@]5(C)CC[C@H](O)C(C)(C)[C@@H]5CC[C@]43C)[C@H]12
- viability at 24 h, 10 µM [1]: > 90%
- IC50 [2]: 19.3 µM

SMILES: CC1(C)CC[C@]2(C)CC[C@@]3(C)[C@]4(C)CC[C@H]5C(C)(C)[C@@H](O)CC[C@]5(C)[C@H]4[C@H](O)C(=O)[C@]3(O)[C@@H]2C1
- viability at 24 h, 10 µM [1]: > 90%
- IC50 [2]: 1.34 µM

SMILES: CC1(C)CC[C@]2(C(=O)O)CC[C@]3(C)C(=CC[C@@H]4[C@@]5(C)CC[C@H](O)C(C)(C)[C@@H]5CC[C@]43C)[C@@H]2C1 [OLEANOLIC_ACID]
- viability at 24 h, 10 µM [1]: > 90%

SMILES: CC(=O)O[C@@H]1[C@H](O)[C@]2(C)C(=CC[C@@H]3[C@@]4(C)CC[C@H](O)C(C)(C)[C@@H]4CC[C@]32C)[C@@H]2CC(C)(C)C[C@H](O)[C@]12CO
- viability at 24 h, 10 µM [1]: > 90%
- IC50 [2]: 47.4 µM

SMILES: CC(C)(O)[C@@H]1CC[C@]2(C)CC[C@]3(C)C(CC[C@@H]4[C@@]5(C)CC[C@H](O)C(C)(C)[C@@H]5CC[C@]43C)[C@H]12 (stereo not given in full)
- viability at 24 h, 10 µM [1]: > 90%
- IC50 [2]: 12.4 µM

SMILES: CC(=O)O[C@H]1[C@@H](O)[C@@]2(CO)[C@@H](O)CC(C)(C)C[C@H]2C2=CC[C@@H]3[C@@]4(C)CCC(=O)C(C)(C)[C@@H]4CC[C@@]3(C)[C@@]21C
- viability at 24 h, 10 µM [1]: > 90%
- IC50 [2]: 44.4 µM

SMILES: CC1(C)C[C@H](O)[C@]2(CO)[C@H](O)[C@H](O)[C@]3(C)C(=CC[C@@H]4[C@@]5(C)CCC(=O)C(C)(C)[C@@H]5CC[C@]43C)[C@@H]2C1
- viability at 24 h, 10 µM [1]: > 90%
- IC50 [2]: 49.4 µM

SMILES: C/C=C(/C)C(=O)O[C@H]1CC(C)(C)C[C@H]2C3=CC[C@@H]4[C@@]5(C)CC[C@H](O)C(C)(C)[C@@H]5CC[C@@]4(C)[C@]3(C)[C@@H](O)[C@@H](O)[C@@]12CO
- viability at 24 h, 10 µM [1]: > 90%
- IC50 [2]: 2.56 µM

SMILES: CC1(C)C[C@H](O)[C@]2(CO)[C@H](O)[C@H](O)[C@]3(C)C(=CC[C@@H]4[C@@]5(C)CC[C@H](O)C(C)(C)[C@@H]5CC[C@]43C)[C@@H]2C1
- viability at 24 h, 10 µM [1]: > 90%
- IC50 [2]: 16.8 µM

SMILES: C/C=C(/C)C(=O)O[C@H]1CC(C)(C)C[C@H]2C3=CC[C@@H]4[C@@]5(C)CC[C@H](O)C(C)(C)[C@@H]5CC[C@@]4(C)[C@]3(C)[C@@H](O)[C@@H](OC(C)=O)[C@@]12CO
- viability at 24 h, 10 µM [1]: > 90%
- IC50 [2]: 4.87 µM

SMILES: CC(=O)O[C@@H]1C[C@]2(C)C(=CC[C@@H]3[C@@]4(C)CC[C@H](O)C(C)(C)[C@@H]4CC[C@]32C)[C@@H]2CC(C)(C)C[C@H](O)[C@]12CO
- viability at 24 h, 10 µM [1]: > 90%
- IC50 [2]: 10.2 µM

SMILES: C/C=C(/C)C(=O)O[C@H]1CC(C)(C)C[C@H]2C3=CC[C@@H]4[C@@]5(C)CC[C@H](O)C(C)(C)[C@@H]5CC[C@@]4(C)[C@]3(C)[C@@H](OC(C)=O)[C@@H](O)[C@@]12CO
- viability at 24 h, 10 µM [1]: > 90%
- IC50 [2]: 7.4 µM

SMILES: CC1(C)C[C@H](O)[C@]2(CO)[C@H](O)C[C@]3(C)C(=CC[C@@H]4[C@@]5(C)CC[C@H](O)C(C)(C)[C@@H]5CC[C@]43C)[C@@H]2C1
- viability at 24 h, 10 µM [1]: > 90%
- IC50 [2]: 8.93 µM
